# Experimental data published in ChEMBL document CHEMBL2057102, “Aminothienopyridazine inhibitors of tau aggregation: evaluation of structure-activity relationship leads to selection of candidates with desirable in vivo properties” (Bioorg Med Chem, 2012).
# Legend:
# [1] = Ratio of unbound fraction in brain to plasma in B6C3F1 mouse at 5 mg/kg, ip after 16 hrs; assay type: ADME, organism-based; parameters: dose 5 mg/kg, route intraperitoneal; conditions: in vivo
# In short: (§1)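 Mice given 5 mg/kg i.p. (n = 3 per time point) and sacrificed at times from 0.5 to 16 h after dosing. Perfused brain hemispheres were homogenized in 10 mM ammonium acetate pH 5.7 (50% w/v). Plasma came from EDTA blood. Samples were extracted with acetonitrile and quantified by LC-MS/MS (MRM, positive ESI) against matrix standard curves by linear regression.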
# [2] = Clearance in B6C3F1 mouse plasma at 5 mg/kg, ip after 16 hrs; assay type: ADME, organism-based; parameters: dose 5 mg/kg, route intraperitoneal; in short: as §1
# Mus musculus [3] = assay: Toxicity in B6C3F1 mouse assessed as adverse effects up to 100 mg/kg, po; assay type: organism-based; parameters: dose 100 mg/kg, route oral; conditions: in vivo
# [4] = Half life in B6C3F1 mouse plasma at 5 mg/kg, ip after 16 hrs; assay type: ADME, organism-based; parameters: dose 5 mg/kg, route intraperitoneal; in short: as §1
# Mus musculus [5] = assay: Toxicity in B6C3F1 mouse assessed as change in neutrophil count at 50 mg/kg, po administered in water qd for 1 month; assay type: organism-based; parameters: dose 50 mg/kg, route oral; conditions: in vivo
# In short: (§2)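 Female B6C3F1 mice, 2 months old (n = 5 per group), dosed for 1 month via drinking water containing 3% PEG400 and 0.5% methylcellulose. Dose equivalent 50 mg/kg/day, assuming about 5 ml water per mouse per day. Vehicle controls were included and water intake was monitored. At the end, body weight was taken, then perfusion, organ weights (heart, liver, kidney, spleen, brain) and complete blood counts.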
# [6] = AUC (0.5 to 16 hrs) in B6C3F1 mouse plasma at 5 mg/kg, ip; assay type: ADME, organism-based; parameters: time 0.5-16 hr, dose 5 mg/kg, route intraperitoneal; in short: as §1
# Plasma [7] = assay: Free AUC (0.5 to 16 hrs) in B6C3F1 mouse plasma at 5 mg/kg, ip; assay type: ADME, organism-based; parameters: dose 5 mg/kg, route intraperitoneal; conditions: in vivo; in short: as §1
# Mus musculus [8] = assay: Toxicity in B6C3F1 mouse assessed as change in heart weight at 50 mg/kg, po administered in water qd for 1 month; assay type: organism-based; parameters: dose 50 mg/kg, route oral; conditions: in vivo; in short: as §2
# Homo sapiens [9] = species: Homo sapiens; assay: Inhibition of heparin-induced tau K18PL mutant aggregation assessed as soluble tau fragment level at 50 uM after 5 days by SDS-PAGE analysis
# In short: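 Secondary centrifugation assay. Heparin-induced K18 P301L tau fibrillization mixtures with compound at 50 μM were centrifuged. Soluble and insoluble fractions were analysed by SDS-PAGE to give the percentage of tau remaining soluble.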
# [10] = Drug uptake in B6C3F1 mouse plasma at 5 mg/kg, ip after 1 hr; assay type: ADME, organism-based; parameters: dose 5 mg/kg, route intraperitoneal; conditions: B6C3F1, mouse, plasma
# In short: (§3)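 Single i.p. dose of 5 mg/kg, sacrifice 1 h later. Perfused brain hemispheres were homogenized in 10 mM ammonium acetate pH 5.7 (50% w/v). EDTA plasma was taken. Brain homogenate or plasma was extracted with acetonitrile and analysed by LC-MS/MS (MRM) against matrix standard curves. Brain-to-plasma ratio was taken from total levels.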
# [11] = Drug uptake in B6C3F1 mouse brain at 5 mg/kg, ip after 1 hr; assay type: ADME, organism-based; parameters: dose 5 mg/kg, route intraperitoneal; conditions: B6C3F1, mouse, brain, read-out: Drug uptake; in short: as §3
# [12] = Ratio of drug level in brain to plasma in B6C3F1 mouse at 5 mg/kg, ip after 16 hrs; assay type: ADME, organism-based; parameters: dose 5 mg/kg, route intraperitoneal; conditions: read-out: BPR; in short: as §1
# [13] = Oral bioavailability in B6C3F1 mouse at 10 mg/kg at 1 hr; assay type: ADME, organism-based; conditions: in vivo
# [14] = Inhibition of heparin-induced alexa red-labelled tau K18PL mutant aggregation after 6 hrs by thioflavin-T fluorescence assay; parameters: species or system Homo sapiens
# In short: (§4)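 Heparin-induced fibrillization of tau K18 fragment (residues 244–369) carrying P301L, with tau at 20 μM in sodium acetate buffer. Fibril formation was read by thioflavin-T fluorescence. IC50 came from sigmoidal fitting of concentration-response data, each concentration in triplicate. Values are from a single fit, or the mean of 2 or more analyses where marked.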
# Mus musculus [15] = assay: Toxicity in B6C3F1 mouse assessed as change in kidney weight at 50 mg/kg, po administered in water qd for 1 month; assay type: organism-based; parameters: dose 50 mg/kg, route oral; conditions: in vivo; in short: as §2
# Mus musculus [16] = assay: Toxicity in B6C3F1 mouse assessed as change in lymphocyte count at 50 mg/kg, po administered in water qd for 1 month; assay type: organism-based; parameters: dose 50 mg/kg, route oral; conditions: in vivo; in short: as §2
# [17] = Plasma concentration in B6C3F1 mouse at 5 mg/kg, ip at 1 hr; assay type: ADME, organism-based; parameters: dose 5 mg/kg, route intraperitoneal; in short: as §3
# Mus musculus [18] = assay: Toxicity in B6C3F1 mouse assessed as body weight loss at 50 mg/kg, po administered in water qd for 1 month relative to control; assay type: organism-based; parameters: dose 50 mg/kg, route oral; conditions: in vivo; in short: as §2
# Brain [19] = assay: Free AUC (0.5 to 16 hrs) in B6C3F1 mouse brain at 5 mg/kg, ip; assay type: ADME, organism-based; parameters: dose 5 mg/kg, route intraperitoneal; conditions: in vivo; in short: as §1
# Mus musculus [20] = assay: Toxicity in B6C3F1 mouse assessed as change in liver weight at 50 mg/kg, po administered in water qd for 1 month; assay type: organism-based; parameters: dose 50 mg/kg, route oral; conditions: in vivo; in short: as §2
# Mus musculus [21] = assay: Toxicity in B6C3F1 mouse assessed as change in RBC count at 50 mg/kg, po administered in water qd for 1 month; assay type: organism-based; parameters: dose 50 mg/kg, route oral; conditions: in vivo; in short: as §2
# Mus musculus [22] = assay: Toxicity in B6C3F1 mouse assessed as change in spleen weight at 50 mg/kg, po administered in water qd for 1 month; assay type: organism-based; parameters: dose 50 mg/kg, route oral; conditions: in vivo; in short: as §2
# Mus musculus [23] = assay: Toxicity in B6C3F1 mouse assessed as adverse effects at 50 mg/kg, po administered qd for 1 month; assay type: organism-based; parameters: dose 50 mg/kg, route oral; conditions: in vivo; in short: as §2
# Plasma [24] = assay: Volume of distribution in B6C3F1 mouse plasma at 5 mg/kg, ip after 16 hrs; assay type: ADME, organism-based; parameters: dose 5 mg/kg, route intraperitoneal; conditions: in vivo; in short: as §1
# [25] = Plasma concentration in B6C3F1 mouse at 10 mg/kg, po at 1 hr; assay type: ADME, organism-based; parameters: dose 10 mg/kg, route oral
# Homo sapiens [26] = species: Homo sapiens; assay: Inhibition of heparin-induced alexa red-labelled tau K18PL mutant aggregation after 6 hrs by thioflavin-T fluorescence assay relative to control; in short: as §4
# Mus musculus [27] = assay: Toxicity in B6C3F1 mouse assessed as mild and transient lethargy at 100 mg/kg, po; assay type: organism-based; parameters: dose 100 mg/kg, route oral; conditions: in vivo
# Mus musculus [28] = assay: Toxicity in B6C3F1 mouse assessed as change in WBC count at 50 mg/kg, po administered in water qd for 1 month; assay type: organism-based; parameters: dose 50 mg/kg, route oral; conditions: in vivo; in short: as §2
# Mus musculus [29] = assay: Toxicity in B6C3F1 mouse assessed as change in brain weight at 50 mg/kg, po administered in water qd for 1 month; assay type: organism-based; parameters: dose 50 mg/kg, route oral; conditions: in vivo; in short: as §2
# Mus musculus [30] = assay: Toxicity in B6C3F1 mouse assessed as adverse event at 50 mg/kg, po administered in water qd for 1 month; assay type: organism-based; parameters: dose 50 mg/kg, route oral; conditions: in vivo; in short: as §2
# Mus musculus [31] = assay: Ratio of drug level in brain to plasma in B6C3F1 mouse at 5 mg/kg, ip after 1 hr
# Brain [32] = assay: Clearance in B6C3F1 mouse brain at 5 mg/kg, ip after 16 hrs; assay type: ADME, organism-based; parameters: dose 5 mg/kg, route intraperitoneal; conditions: in vivo; in short: as §1
# Brain [33] = assay: Fraction unbound in mouse brain homogenate at 1 uM after 5 hrs by equilibrium dialysis; assay type: ADME, tissue-based
# In short: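 Rapid equilibrium dialysis. Compound at 1 μM in mouse plasma or brain homogenate, each diluted threefold with 100 mM sodium phosphate pH 7.4. Triplicate samples dialysed against the same buffer for 5 h at 37 °C with shaking. Both sides were matrix-matched, extracted with acetonitrile and run by LC-MS/MS. fu is buffer response over sample response; brain fu was corrected for tissue dilution.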
# [34] = AUC (0.5 to 16 hrs) in B6C3F1 mouse brain at 5 mg/kg, ip; assay type: ADME, organism-based; parameters: time 0.5-16 hr, dose 5 mg/kg, route intraperitoneal; in short: as §1
# [35] = Drug uptake in B6C3F1 mouse brain at 50 mg/kg, po administered qd in drinking water for 3 days; assay type: ADME, organism-based; parameters: dose 50 mg/kg, route oral; conditions: read-out: Drug uptake
# In short: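 Brain levels were measured after 3 days. Perfused brain hemispheres were homogenized in 10 mM ammonium acetate, pH 5.7 (50% w/v), extracted with acetonitrile, and analysed by LC-MS/MS (MRM) against brain-homogenate standard curves. Free level was calculated from the equilibrium-dialysis brain unbound fraction.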
compound,measurement,setting,value
Nc1scc2c(C(=O)NC3CC3)nn(-c3ccc(F)cc3)c(=O)c12,BPR,[1],1.2
same,CL/F,[2],1.31 mL/min
same,Activity,Mus musculus [3],Non-toxic
same,half-life,[4],2.2 h
same,Activity,Mus musculus [5],Non-toxic
same,AUC(0-t),[6],2350 ng·h/mL
same,fAUC,Plasma [7],162 ng·h/mL
same,Activity,Mus musculus [8],Non-toxic
same,inhibition,Homo sapiens [9],78%
same,concentration at 1 h,[10],610 ng/mL
same,concentration at 1 h,[11],670 ng/g
same,Kp at 16 h,[12],1.9
same,bioavailability,[13],60%
same,IC50,[14],2500 nM
same,Activity,Mus musculus [15],Non-toxic
same,Activity,Mus musculus [16],Non-toxic
same,concentration at 1 h,[17],610 ng/mL
same,Activity,Mus musculus [18],Non-toxic
same,fAUC,Brain [19],195 ng·h/mL
same,Activity,Mus musculus [20],Non-toxic
same,Activity,Mus musculus [21],Non-toxic
same,Activity,Mus musculus [22],Non-toxic
same,Activity,Mus musculus [23],Non-toxic
same,Vd,Plasma [24],246 mL
same,concentration at 1 h,[25],832 ng/mL
same,Imax,Homo sapiens [26],88%
same,Activity,Mus musculus [27],Toxic
same,Activity,Mus musculus [28],Non-toxic
same,Activity,Mus musculus [29],Non-toxic
same,Activity,Mus musculus [30],Non-toxic
same,BPR,Mus musculus [31],1.09
same,CL,Brain [32],50 mL/h
same,Fu,Brain [33],4.3%
same,AUC(0-t),[34],4510 ng·h/mL
same,concentration at 72 h,[35],139 nM
